Laboratory results published in the RNAGym collection of RNA variant scans (doi:10.1126/science.aae0568).
This sample holds only a part of the variants without activity.

B1: tRNA (parent)
chain: GUUCCGUUGGCGUAAUGGUAACGCGUCUCCCUCCUAAGGAGAAGACUGCGGGUUCGAGUCCCGUACGGAACG

Variants of: B1
Test: yeast fitness relative to wild type (ratio to wild type); higher = fitter; tRNA-Arg(CCU), competitive growth, 37 C, YPD
Outline: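 Amplicons of the tRNA-Arg(CCU) gene were sequenced, 100-nucleotide paired-end, from the start population and from each end population of a pooled yeast competition. The competition, in six parallel replicates, lasted 24 hours in YPD at 37°C. Fitness relative to wild type was calculated from changes in genotype frequencies. Genotypes had to have ≥ 100 starting reads, and estimates < 0.5 were set to 0.5.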

First: C11U C22G U47C U53G
Second: C11U C24G C33A A40C U53C
The yeast fitness of the first is lower: at most 0.5 for the first, 0.626 for the second.

Compared with C11U A45G C49A, C11G U59A is higher in yeast fitness: 0.567 for the first, 0.641 for the second.

First: C11U G25C A36U
Second: C11U A21G A70C
The yeast fitness of the first is lower: 0.547 for the first, 0.818 for the second.

First: C11U C24G C61A G67A
Second: C11U G12A G44C C46U
The yeast fitness of the first is lower: at most 0.5 for the first, 0.575 for the second.

Going from C11U A15U C33A to C11U C22U A70G, the yeast fitness rises from at most 0.5 to 0.644.

Compared with C11U A20U G39A G63A A70U, C11U A42U is higher in yeast fitness: at most 0.5 for the first, 0.897 for the second.

Going from C11G U32A C46U to C11U G23C G58A A70U, the yeast fitness falls from 0.598 to 0.541.

C11U C22A C31U G68C and C11U A42U A43G G52C C60G cannot be ordered by yeast fitness: at most 0.5 for the first, at most 0.5 for the second.

C11U A40C U53A A69C A70U and C11U A36G C46U G56A cannot be ordered by yeast fitness: at most 0.5 for the first, at most 0.5 for the second.

Going from C11U C34G to C11U G18A G41C, the yeast fitness falls from 0.591 to at most 0.5.

C11G U28A G68A and C11U G12A C31U U53C A65C cannot be ordered by yeast fitness: at most 0.5 for the first, at most 0.5 for the second.

Going from C11U C29U C66G to C11U C29U C66A, the yeast fitness rises from at most 0.5 to 0.553.

Compared with C11U A57U A65U, C11U C31G C34G A43U C61U A65U is lower in yeast fitness: 0.653 for the first, at most 0.5 for the second.

First: C11U C55G G63C G67C
Second: C11U G38C G48A
The yeast fitness of the first is lower: at most 0.5 for the first, 0.57 for the second.

C11U C33U A36G G39A G44A C55G U59C and C11U G17U C27U C31A U35C C55G C66U A70C cannot be ordered by yeast fitness: at most 0.5 for the first, at most 0.5 for the second.

Going from C11U C29U C55U to C11U C33G, the yeast fitness rises from at most 0.5 to 0.734.

First: C11U C33U
Second: C11U G25C A40U C49G G63C
The yeast fitness of the first is higher: 0.724 for the first, at most 0.5 for the second.

Compared with C11U C49G A57G, C11U C46G G51A is higher in yeast fitness: at most 0.5 for the first, 0.571 for the second.

C11U A20U C24U C29A and C11U A36C C46G cannot be ordered by yeast fitness: at most 0.5 for the first, at most 0.5 for the second.

First: C11U C49U A65G
Second: C11U A57U A70C
The yeast fitness of the first is higher: 0.76 for the first, 0.512 for the second.

C11U A14G G51C A69U and C11G U16C C24U U28C cannot be ordered by yeast fitness: at most 0.5 for the first, at most 0.5 for the second.

First: C11U A15U C22U G67A
Second: C11U A21G C55G
The yeast fitness of the first is lower: at most 0.5 for the first, 0.566 for the second.

C11U A37U G38A and C11U C60U C62U cannot be ordered by yeast fitness: at most 0.5 for the first, at most 0.5 for the second.

Compared with C11U C60U C62G, C11U C27U U35C C61G is higher in yeast fitness: 0.588 for the first, 0.606 for the second.

First: C11G U35A
Second: C11U C30U C49U
The yeast fitness of the first is lower: 0.528 for the first, 0.646 for the second.

C11U G18C C29A G67C and C11U C34U G48A cannot be ordered by yeast fitness: at most 0.5 for the first, at most 0.5 for the second.

Going from C11G U26C A45C A57C U59G to C11U C29U G39A, the yeast fitness rises from at most 0.5 to 0.619.

Compared with C11U C22U G44C U64G, C11U C55A C62U is lower in yeast fitness: 0.534 for the first, at most 0.5 for the second.

Compared with C11U G12A C31U U53C A69U, C11U G25A C62G is higher in yeast fitness: at most 0.5 for the first, 0.569 for the second.

C11U C22G U28A C31G C55A G68C and C11U C30U A65C cannot be ordered by yeast fitness: at most 0.5 for the first, at most 0.5 for the second.

First: C11G U28C G39A C60A G67A
Second: C11U G18C C33G G44A C46G C66U
The yeast fitness of the first is lower: at most 0.5 for the first, 0.606 for the second.

First: C11U A21U C27A C34A A36U U47C
Second: C11U A14U U28A C33U
The yeast fitness of the first is lower: at most 0.5 for the first, 0.535 for the second.

Compared with C11U C29U G67A, C11U A15U G52A C61G is lower in yeast fitness: 0.57 for the first, at most 0.5 for the second.

Compared with C11U A36G C46U, C11U C24G C33G is lower in yeast fitness: 0.77 for the first, 0.541 for the second.

Going from C11U G39C C62U G63C to C11U C22U C66U, the yeast fitness rises from at most 0.5 to 0.517.

Going from C11U A36C to C11U A36U, the yeast fitness falls from 0.641 to 0.606.

Compared with C11U A15U G51A G56C, C11U C33G A65C is higher in yeast fitness: at most 0.5 for the first, 0.694 for the second.

First: C11U C31U A65C
Second: C11U G25A
The yeast fitness of the first is lower: 0.52 for the first, 0.867 for the second.

Compared with C11U A40C U53A, C11U A21G A37U A40G G41A is lower in yeast fitness: 0.586 for the first, at most 0.5 for the second.

C11G U19A C34G C49G and C11G U16G G38C G68A cannot be ordered by yeast fitness: at most 0.5 for the first, at most 0.5 for the second.

C11U C27U C31A U35C C55G C62U C66U A70C and C11U A15C A21U C24A C33A C66A cannot be ordered by yeast fitness: at most 0.5 for the first, at most 0.5 for the second.

Compared with C11U G38A A40U G52C, C11U A15C C27G C30U C46A is lower in yeast fitness: 0.568 for the first, at most 0.5 for the second.

C11U A14G C24G and C11U G12A G18C U47C G68C cannot be ordered by yeast fitness: at most 0.5 for the first, at most 0.5 for the second.

Going from C11U C24G C33A A40C A69C to C11U A15U C31A U32A A57G G67A, the yeast fitness falls from 0.72 to at most 0.5.

Compared with C11U G17A G48A G51C C60A U64C, C11U G17C A20C is lower in yeast fitness: 0.623 for the first, at most 0.5 for the second.

Compared with C11U A20C G25C C27A A37U, C11U A43C G68A is higher in yeast fitness: at most 0.5 for the first, 0.545 for the second.

C11U C27A G56C C62A A65C and C11U A15G G63C C66U cannot be ordered by yeast fitness: at most 0.5 for the first, at most 0.5 for the second.

Compared with C11U C27G C31G G39C G56A C61A A69G, C11U A65U G67C is lower in yeast fitness: 0.641 for the first, at most 0.5 for the second.

Going from C11G U19C A45U to C11U G25C C31U, the yeast fitness rises from at most 0.5 to 0.679.

Compared with C11G U26C C61U C62G, C11U C27A G48A U53A C61G is lower in yeast fitness: 0.62 for the first, at most 0.5 for the second.

Going from C11U C24G A70G to C11U C29U U35C, the yeast fitness falls from 0.649 to at most 0.5.

Compared with C11U C49U A70C, C11G U19C C27G U28G is lower in yeast fitness: 0.672 for the first, at most 0.5 for the second.

Compared with C11U A20G U59A, C11U A15U C27G is higher in yeast fitness: 0.514 for the first, 0.529 for the second.

C11U C30U A42U G51A A57U A65U A70U and C11U G18A A37G cannot be ordered by yeast fitness: at most 0.5 for the first, at most 0.5 for the second.

First: C11U A15C G56A
Second: C11U G12A
The yeast fitness of the first is lower: 0.57 for the first, 0.998 for the second.

C11U C30A U35A G38A C61G and C11U A45C U59C cannot be ordered by yeast fitness: at most 0.5 for the first, at most 0.5 for the second.

First: C11U A15G A69C
Second: C11U A42C C49G
The yeast fitness of the first is higher: 0.75 for the first, at most 0.5 for the second.

Compared with C11U G39A A40U, C11U C30G is higher in yeast fitness: 0.673 for the first, 0.694 for the second.

First: C11U A15C A21G C24G U28A C61U
Second: C11U C33G U47A U64G
The yeast fitness of the first is lower: at most 0.5 for the first, 0.552 for the second.

Going from C11U C27G G39C to C11U C27U C46U A57U, the yeast fitness rises from at most 0.5 to 0.647.

Compared with C11U C31G A43C, C11U G44A C62U is higher in yeast fitness: 0.654 for the first, 0.762 for the second.

C11U C31A A37G and C11U G17A U35A G38A C61G cannot be ordered by yeast fitness: at most 0.5 for the first, at most 0.5 for the second.

Going from C11U A20C C22G A65G A70C to C11U A15U, the yeast fitness rises from at most 0.5 to 0.757.

C11U C29G C33U and C11U C22G C29G G41A cannot be ordered by yeast fitness: at most 0.5 for the first, at most 0.5 for the second.

First: C11U A40C G68A
Second: C11U C34G C55G U59C C60U G67U
The yeast fitness of the first is higher: 0.733 for the first, at most 0.5 for the second.

Going from C11U C33U A70U to C11U A14G C46A G51A, the yeast fitness rises from 0.612 to 0.615.

First: C11U C62U A70G
Second: C11U C24G C27G A36U G38C C60G C66A
The yeast fitness of the first is higher: 0.753 for the first, at most 0.5 for the second.

Compared with C11U A21C A42C A69C, C11U G12C U26C A40U A57U is higher in yeast fitness: at most 0.5 for the first, 0.612 for the second.

C11G U47A G68C and C11U C24A A43G C62A cannot be ordered by yeast fitness: at most 0.5 for the first, at most 0.5 for the second.

First: C11U A20U G68A A70C
Second: C11U
The yeast fitness of the first is lower: 0.515 for the first, 1.01 for the second.

Compared with C11U C29U C61U U64C, C11U C46G C49U is higher in yeast fitness: at most 0.5 for the first, 0.825 for the second.

First: C11U A15C A70U
Second: C11U A20C U47G
The yeast fitness of the first is higher: 0.586 for the first, at most 0.5 for the second.

C11U A20G C22A G23C U28G A43G A57G and C11U A14G C24G C27U G41A A42C G67C cannot be ordered by yeast fitness: at most 0.5 for the first, at most 0.5 for the second.

C11U C24U C34G A70G and C11U C31G A45G G56U cannot be ordered by yeast fitness: at most 0.5 for the first, at most 0.5 for the second.

C11U A15C C27A G39C and C11U A15G C27G G56C cannot be ordered by yeast fitness: at most 0.5 for the first, at most 0.5 for the second.

C11U C30U G48C G68C and C11U G18C C31A cannot be ordered by yeast fitness: at most 0.5 for the first, at most 0.5 for the second.

Compared with C11U C22A C29G C33U A57U A70U, C11U C49U C61G A65C is higher in yeast fitness: at most 0.5 for the first, 0.534 for the second.

First: C11U C24A
Second: C11U C24U
The yeast fitness of the first is lower: 0.606 for the first, 0.852 for the second.

C11G U16G U35A G41C and C11U A36U G58A G67C cannot be ordered by yeast fitness: at most 0.5 for the first, at most 0.5 for the second.

Compared with C11U C31G, C11U A42G C60A is lower in yeast fitness: 0.791 for the first, at most 0.5 for the second.

C11U A21U A43C G68C and C11U G18A G23C C34U U59A A70C cannot be ordered by yeast fitness: at most 0.5 for the first, at most 0.5 for the second.

Going from C11U G41A G58A to C11U A36U A43C A57G, the yeast fitness rises from 0.768 to 1.1.

Going from C11U C29U A40C C49G to C11U G25A C29U G67A A70U, the yeast fitness falls from 0.648 to at most 0.5.

With C11U C55A U64C the yeast fitness was at most 0.5.
